Assay outcomes from PubChem BioAssay.
The list is not random: actives were taken first. Their share in the collection is about 0.99%.
LYPLA1 counter: counter-screen for PME1 inhibitors: inhibitors of human LYPLA1; O75608; recombinant LYPLA1, FP-Rh probe fluorescence polarization; inhibition, % at 5.9 µM; 320,000 tested, 0.16% active; AID 2174;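 active = inhibition above the mean of all tested compounds plus 3 SD, set per campaign, cut at about 14% in these data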;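 note: inhibitors block serine hydrolase probe labeling of LYPLA1 so polarization falls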
Target sequence (O75608 whole entry, looked up): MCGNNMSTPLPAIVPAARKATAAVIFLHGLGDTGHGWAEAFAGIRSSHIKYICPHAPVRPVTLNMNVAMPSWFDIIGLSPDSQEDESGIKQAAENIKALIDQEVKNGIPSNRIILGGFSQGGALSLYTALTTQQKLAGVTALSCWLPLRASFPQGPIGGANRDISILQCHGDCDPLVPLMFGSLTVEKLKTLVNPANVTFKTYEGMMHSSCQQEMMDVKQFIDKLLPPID
PME-1 primary: blocks human protein phosphatase methylesterase 1; 320,000 tested, 0.53% active; recombinant PME-1, FP-Rh probe fluorescence polarization; inhibition, % at 5.9 µM; Q9Y570;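 active = inhibition above the campaign mean of all compounds plus 3 SD, cut at about 26% in these data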;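 note: competitive labeling of PME-1 active site by serine hydrolase directed probe; inhibitors block probe labeling so polarization falls and inhibition rises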
Fam108B counter: Fam108B inhibition, counter-screen for RBBP9 inhibitors; 300,000 tested, 0.33% active; recombinant Fam108B, FP-Rh probe fluorescence polarization; inhibition, % at 9.51 µM;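 active = inhibition above the screen mean inhibition plus 3 SD, computed separately per campaign, cut at about 18% in these data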;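 note: inhibitors lower polarization as less probe binds the enzyme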
LYPLA2 inh: counter-screen for PME1 inhibitors: inhibitors of human LYPLA2 | recombinant LYPLA2, FP-Rh probe fluorescence polarization | inhibition, % at 5.9 µM | 320,000 tested, 0.38% active;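 active = inhibition above the screen-wide mean plus 3 SD, limit set per campaign, cut at about 26% in these data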
Target sequence (O95372 whole entry, looked up): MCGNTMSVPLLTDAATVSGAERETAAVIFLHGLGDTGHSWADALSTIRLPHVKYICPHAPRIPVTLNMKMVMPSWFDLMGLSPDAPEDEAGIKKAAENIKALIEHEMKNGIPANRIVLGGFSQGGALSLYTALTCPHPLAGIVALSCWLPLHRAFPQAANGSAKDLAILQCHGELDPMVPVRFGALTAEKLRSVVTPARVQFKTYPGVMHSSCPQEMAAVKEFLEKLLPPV
RBBP9 inhibitor: human RBBP9 hydrolase inhibition | O75884 | recombinant RBBP9, FP-Rh probe fluorescence polarization | inhibition, % at 7.94 µM | 220,000 tested, 0.2% active;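 active = inhibition above the campaign mean of all tested compounds plus 3 SD, cut at about 14% in these data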
Target sequence (O75884 whole entry, looked up): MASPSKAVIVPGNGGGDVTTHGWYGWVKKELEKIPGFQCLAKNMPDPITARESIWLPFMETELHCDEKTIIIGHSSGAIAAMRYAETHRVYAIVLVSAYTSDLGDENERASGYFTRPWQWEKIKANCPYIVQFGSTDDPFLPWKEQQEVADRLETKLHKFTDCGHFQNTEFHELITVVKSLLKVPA
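Controls: DMSO-treated enzyme wells and wells lacking RBBP9 | Material: RBBP9 protein | Technique: Fluorescence polarization | Replication: Single well per compound, no replicates | Buffer or medium: Tris-NaCl-Pluronic buffer, pH 8.0 | Timing: 30 min compound preincubation, 45 min probe labeling, 25 °C | Read-out basis: Percent inhibition from mP, scaled between DMSO and no-protein wells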
LYPLA1 conf: LYPLA1 (human) inhibition, confirmation counter-screen; shares compounds with LYPLA1 counter; recombinant LYPLA1, FP-Rh probe fluorescence polarization; inhibition, % at 5.9 µM; 480 tested, 69% active; AID 2233;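 active = mean inhibition across replicates above the hit cutoff set in the primary screen, cut at about 15% in these data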;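 note: loss of FP-Rh probe labeling of LYPLA1 seen as lower polarization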
LYPLA2 conf: counter-screen for PME1 inhibitors: confirmation of human LYPLA2 inhibitors | AID 2232 | recombinant LYPLA2, FP-Rh probe fluorescence polarization | 1,100 tested, 72% active | inhibition, % at 5.9 µM | shares compounds with LYPLA2 inh;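 active = mean inhibition across replicates above the hit cutoff set in the primary screen, cut at about 26% in these data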;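 note: blocked labeling of the enzyme by serine hydrolase FP-Rh probe lowers polarization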
LYPLA2 ABPP: blocks human acyl-protein thioesterase 2 in gel ABPP | shares compounds with LYPLA2 inh | rhLYPLA2 in mouse brain proteome, gel ABPP FP-Rh | inhibition, % at 20 µM | 150 tested, 30% active | AID 652029;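 active = inhibition of LYPLA2 enzyme probe labeling above about 50%, limit read from the data; inactive = inhibition below that limit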;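 note: loss of FP-Rh probe labeling of the LYPLA2 gel band measured as band density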
Numbers stand for hits; 0 = inactive; - = no result given.

SMILES | LYPLA1 counter | PME-1 primary | Fam108B counter | LYPLA2 inh | RBBP9 inhibitor | LYPLA2 conf | others
Cc1ccc(OCCNC(=O)c2ccc(NC(=O)CC3SC(N4CCCC4)=NC3=O)cc2)cc1 (stereo not drawn) | 0 | 0 | 0 | 45.0 | - | 40.3
CCOc1ccc(NC(=O)C2CCC(CNc3c(N4CCC(C)CC4)c(=O)c3=O)CC2)cc1 (stereo not drawn) | 0 | 0 | 0 | 0 | 0 | -
COc1ccc(-c2ccc3nnc(SCC(=O)NCC4CCCO4)n3n2)cc1 (stereo not drawn) | 0 | 0 | 0 | 0 | - | -
CCc1ccc(NC(=O)CCc2nc3ccccc3[nH]2)cc1 | 0 | 0 | 0 | 0 | 0 | -
Cc1cc(C)cc(C(=O)NC(=S)Nc2ccc(Cc3ccncc3)cc2)c1 | 0 | 0 | 0 | 34.1 | 0 | 41.3
Cc1ccc(C)c(C(=O)CCC(=O)N2CCN(c3cccc(C(F)(F)F)c3)CC2)c1 | 37.5 | 0 | - | 56.9 | - | 64.1 | LYPLA1 conf=44.1
Cc1ccc(NC(=O)c2cccc(C(=O)Nc3ccc(C)cc3C(=O)O)c2)c(C(=O)O)c1 | 0 | 0 | 0 | 0 | - | -
Cc1ccc(-c2noc(C3CCN(S(=O)(=O)c4ccc5c(c4)OCCO5)CC3)n2)o1 | 0 | 0 | 0 | 56.0 | 0 | 54.0 | LYPLA2 ABPP=0
CN(C)c1cccc(C(=O)NCC(c2ccco2)N(C)C)c1 (stereo not drawn) | 0 | 0 | 0 | 0 | - | -
COc1cc(COc2ccc3c(C)c(Cc4ccccc4)c(=O)oc3c2)cc(OC)c1OC | 17.3 | 0 | 0 | 50.5 | 0 | 57.5 | LYPLA1 conf=36.2
O=C(O)c1ccc(N=Cc2nc(-c3ccco3)oc2O)cc1 | 0 | 0 | 0 | 30.8 | 0 | 36.7
CCc1ccc(NS(=O)(=O)c2ccc3oc(=O)ccc3c2)cc1 | 0 | 0 | 0 | 0 | - | -
COc1ccc2c(c1)CCc1cc(C(=O)N3CCN(c4ccc(N5CCOCC5)nn4)CC3)sc1-2 | 0 | 0 | 0 | 58.6 | 0 | 59.5 | LYPLA2 ABPP=0
Cc1cccc(NC(=O)CN2C(=O)S/C(=C\c3cccn3-c3cccc(C(=O)O)c3)C2=O)c1 | 0 | 0 | 0 | 66.5 | 0 | 63.4 | LYPLA2 ABPP=94.0
Cc1ccc(-c2nnc(N3CCOCC3)c3ccccc23)cc1S(=O)(=O)NCC1CCCO1 (stereo not drawn) | 0 | 0 | 0 | 0 | 0 | -
COc1cc(C(=O)NC(=S)Nc2ccc(Cc3ccncc3)cc2)cc(OC)c1OC | 0 | 0 | 0 | 25.8 | - | 0
COc1ccc(CCNC(=O)c2ccc(NC(=O)CC3SC(N4CCCC4)=NC3=O)cc2)cc1 (stereo not drawn) | 0 | 0 | 0 | 52.0 | - | 57.8 | LYPLA2 ABPP=0
O=C(O)c1ccccc1SCc1cn2cc(Cl)ccc2n1 | 0 | 0 | 0 | 31.9 | 0 | 0
N#Cc1ccc(-c2ccc(OCC(=O)NCCc3ccccc3)cc2)cc1 | 0 | 0 | 0 | 34.8 | 0 | 0
O=C(NC(=S)N(CCO)Cc1ccccc1)c1cc(Br)ccc1Cl | 0 | 0 | 0 | 0 | 0 | -
CCOc1ccc(NC(=O)CN2C(=O)COc3ccc(Cl)cc32)cc1 | 0 | 0 | 0 | 0 | 0 | -
CCCc1cc(=O)oc2cc(OCc3cc(OC)c(OC)c(OC)c3)c(Cl)cc12 | 0 | 0 | 0 | 0 | 0 | -
O=C(O)c1ccccc1-c1ncc(-c2ccccc2)o1 | 0 | 0 | 0 | 0 | - | -
CC12CCC(C(=O)N(CC3CO3)C1=O)C2(C)C (stereo not drawn) | 0 | 0 | 0 | 0 | 0 | -
O=[N+]([O-])c1ccc(C2CCCC/C2=N/OCc2ccc(F)cc2)c([N+](=O)[O-])c1 (stereo not drawn) | 0 | 0 | 0 | 0 | 0 | -
SMILES | LYPLA1 counter | PME-1 primary | Fam108B counter | LYPLA2 inh | RBBP9 inhibitor | LYPLA2 conf | others
O=C(c1ccc(S(=O)(=O)N2CCCC2)cc1)N1CCC(CN2C(=O)c3cccc4cccc(c34)C2=O)CC1 | 0 | 0 | 0 | 26.8 | 0 | 0
COc1ccc(CN2CCN(C(=O)Cn3nc(C(=O)O)c4ccccc4c3=O)CC2)cc1F | 16.8 | 0 | 0 | 57.1 | - | 63.0 | LYPLA1 conf=15.0;LYPLA2 ABPP=0
CC(C)(C)OC(=O)NCCCCCc1nnc(SCc2c(F)cccc2Cl)o1 | 24.8 | 0 | 0 | 40.4 | 0 | 43.6 | LYPLA1 conf=40.6
O=C(NC(=S)Nc1sc2c(c1C(=O)O)CCCC2)c1ccccc1 | 78.2 | 0 | 0 | 96.0 | - | 87.3 | LYPLA1 conf=71.4
Cc1cccc(C)c1NC(=O)CN1C(=O)S/C(=C\c2cccn2-c2cccc(C(=O)O)c2)C1=O | 0 | 0 | 0 | 0 | 0 | -
O=C(c1cc2c(s1)CCCCC2)N1CCN(c2ncccn2)CC1 | 0 | 0 | 0 | 0 | 0 | -
CC(=O)c1ccc(N2CCN(C(=O)c3cc4c(s3)CCCC4)CC2)cc1 | 0 | 0 | 0 | 44.0 | 0 | 53.8 | LYPLA2 ABPP=0
O=C(CN1C(=O)COc2ccc(S(=O)(=O)N3CCOCC3)cc21)Nc1cccc(Cl)c1 | 0 | 0 | 0 | 33.0 | - | 45.8
Cc1ccccc1NC(=O)CN1C(=O)S/C(=C\c2cccn2-c2cccc(C(=O)O)c2)C1=O | 0 | 0 | 0 | 50.0 | 0 | 74.3 | LYPLA2 ABPP=64.0
CCc1cc(-c2n[nH]c(=S)n2Cc2ccccc2)cs1 | 0 | 0 | 0 | 0 | 0 | -
Cc1ccc(C(=O)ON=C2CCN(c3ccc([N+](=O)[O-])cc3)CC2)cc1 | 23.0 | 0 | 0 | 55.0 | 0 | 47.1 | LYPLA1 conf=28.5
O=C(CCCCn1c(=O)[nH]c2ccccc2c1=O)N1CCN(c2cccc(C(F)(F)F)c2)CC1 | 19.9 | 0 | 0 | 83.2 | 0 | 72.6 | LYPLA1 conf=21.8
CS(=O)(=O)c1ccc2nc(NC(=O)c3ccc(S(=O)(=O)NCC4CCCO4)cc3)sc2c1 (stereo not drawn) | 0 | 0 | 0 | 0 | 0 | -
COc1ccccc1-n1cc(C(=O)NCC(=O)N2CCN(Cc3ccccc3)CC2)c2ccccc2c1=O | 16.4 | 0 | 0 | 84.1 | 0 | 80.9 | LYPLA1 conf=21.7
O=C(NC(=S)N1CCN(c2ccccc2)CC1)c1ccc(S(=O)(=O)N2CCOCC2)cc1 | 0 | 0 | 0 | 0 | 0 | -
Cc1ccc(CN2CCN(/N=C/C=C/c3ccccc3[N+](=O)[O-])CC2)cc1 | 32.9 | 0 | 0 | 71.1 | 0 | 76.7 | LYPLA1 conf=52.6
O=C(O)CC/C(=C\c1ccccc1[N+](=O)[O-])c1nc2ccccc2s1 | 0 | 0 | 0 | 0 | 0 | -
Cc1cccc(N2CCN(C(=O)Cc3ccc(-n4c(=O)[nH]c5ccsc5c4=O)cc3)CC2)c1C | 0 | 0 | 0 | 66.5 | 0 | 68.5 | LYPLA2 ABPP=56.0
COc1cc(/C=C(/C#N)c2ccccc2)ccc1Oc1ccc([N+](=O)[O-])cn1 | 0 | 0 | 0 | 31.2 | 0 | 30.8
O=[N+]([O-])c1ccc(N2CCC(=NOCc3ccc(Cl)cc3)CC2)cc1 | 58.3 | 0 | 0 | 77.5 | 0 | 74.6 | LYPLA1 conf=70.2
O=C(O)c1ccc(-c2nc(-c3ccccc3)c(-c3cccs3)[nH]2)cc1 | 0 | 0 | 0 | 0 | 0 | -
COc1cccc(N(CC(=O)NCCSc2ccc(Cl)cc2)S(C)(=O)=O)c1 | 0 | 0 | 0 | 0 | 0 | -
COc1ccc(N2CCN(C(=O)CCCCCn3c(=O)[nH]c4ccsc4c3=O)CC2)cc1 | 18.6 | 0 | 0 | 26.6 | 0 | 28.7 | LYPLA1 conf=45.5
